# From PubChem BioAssay
# In the library only some 3.8% were active in any assay of this set; here they are far more common.
# Lipid droplet = inhibitors of hepatocyte lipid droplet formation, primary screen, imaging, high-throughput imaging, BODIPY stain | AML12 mouse hepatocytes, oleate lipid droplets | inhibition, % at 6.5 µM | 240,000 compounds, 0.4% hits | AID 1656, 2009;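 active = lipid droplet intensity inhibited by at least 50%, with more than 500 cells counted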
#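 material = mouse AML12 hepatocyte cell line, fixed after treatment | also added = 100 µM oleic acid challenge | doses = compound at 6.5 µM only | schedule = overnight exposure | technique = Image-based BODIPY and DAPI two-channel analysis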
# MrgX1 antagonist = antagonists of human MrgX1 receptor, primary screen, HEK293 cells, Fluo-4 calcium flux; BAM8-22 antagonism; hits give low values; B-score at 10 µM; Mas-related G-protein coupled receptor member X1 (Homo sapiens), Q96LB2; AID 588676, 2011; 310,000 compounds, 1.3% hits;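 active = calcium-response B-score plate-corrected more than 3 library SD below zero, starting fluorescence within 5 deviations, no agonist response on first addition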;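 note: peak minus trough fluorescence over baseline after final BAM8-22 challenge near maximal dose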
# Target sequence (Q96LB2 whole entry, looked up): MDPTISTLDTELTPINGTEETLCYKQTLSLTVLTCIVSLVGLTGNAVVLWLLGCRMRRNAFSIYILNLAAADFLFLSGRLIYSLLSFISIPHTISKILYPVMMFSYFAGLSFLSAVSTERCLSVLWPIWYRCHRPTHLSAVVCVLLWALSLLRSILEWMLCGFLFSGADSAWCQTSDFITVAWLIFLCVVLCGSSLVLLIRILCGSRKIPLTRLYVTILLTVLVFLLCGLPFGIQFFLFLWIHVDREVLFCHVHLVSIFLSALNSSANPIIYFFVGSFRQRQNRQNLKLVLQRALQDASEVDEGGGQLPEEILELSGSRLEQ
# MrgX1 ag = agonists of human MrgX1 receptor, primary screen, HEK293 cells, Fluo-4 calcium flux; Mas-related G-protein coupled receptor member X1 (Homo sapiens), Q96LB2; Fluo-4 calcium fluorescence, agonist mode; hits give high values; B-score at 10 µM; 310,000 compounds, 0.44% hits; AID 588627, 2011;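 active = calcium response B-score plate-corrected fluorescence ratio at least 3 library SD, with starting fluorescence B-score inside 5 SD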
#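 Test system: HEK293 cells stably expressing human MrgX1 receptor; amount: 15,000 cells per well; doses: compound delivered in addition one of three; times: overnight plating before 1 h dye loading; detection: Fluo-4 NW calcium-flux fluorescence, kinetic read; read-out basis: B-scored fluorescence response ratio; controls: positive and negative controls per plate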
# RGS4 inh = RGS4 inhibitors, primary screen, cell-based, HEK293 M3R inducible RGS4, calcium flux; Regulator of G-protein signaling 4 (Homo sapiens), P49798; Fluo-4 calcium flux; hits give high values; triggered by carbachol at its EC20; B-score at 10 µM; 310,000 compounds, 0.45% hits; AID 463165, 2010;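 active = B-score, a plate-corrected calcium signal, over three deviations above library mean, with baseline fluorescence within five deviations of library mean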;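 note: RGS4 expression induced by doxycycline in cells with stable M3 receptor; B-score is computed from the integrated fluorescence ratio over baseline after carbachol; higher B-score means a larger calcium signal and so more RGS4 inhibition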
# Target sequence (P49798 whole entry, looked up): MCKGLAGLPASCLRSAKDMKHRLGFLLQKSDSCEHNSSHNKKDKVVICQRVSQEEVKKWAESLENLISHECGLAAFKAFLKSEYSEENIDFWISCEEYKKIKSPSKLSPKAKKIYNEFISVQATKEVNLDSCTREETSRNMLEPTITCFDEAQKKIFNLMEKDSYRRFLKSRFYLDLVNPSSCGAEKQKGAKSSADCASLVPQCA
# MrgX1 allo act = positive allosteric modulators of MrgX1, primary screen, HEK293 cells, Fluo-4 calcium flux. FDSS; hits give high values. B-score at 10 µM. 310,000 compounds, 0.63% hits. AID 588675, 2011;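 active = plate-corrected calcium response at least 3 library SD above typical, normal starting fluorescence, not activating the receptor alone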;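 note: compound read alongside a low EC10 to EC30 dose of BAM8-22 agonist; peak minus trough fluorescence over baseline measured at the second addition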
# RGS4 pot = RGS4 potentiators or activators, primary screen, cell-based, HEK293 M3R inducible RGS4, calcium flux; carbachol calcium flux Fluo4; hits give low values; B-score at 10 µM; 310,000 compounds, 0.92% hits;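 active = B-score of the integrated calcium signal more than 4 SD below the library mean, with starting fluorescence not abnormally high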;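 note: negative B-score means reduced calcium response which marks RGS4 activation or potentiation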
#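 Detection: kinetic calcium fluorescence imaging with Fluo4-AM dye, 2 µM / Material: HEK293 cells with stable M3R and inducible RGS4 / Schedule: recording 10 s baseline at 1 Hz, 100 s post-agonist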
# RGS4 inh valid = enhanced carbachol calcium response, M3R/RGS4 cells, RGS4 inhibitor project, cell-based, validation screen, HEK293 M3R/RGS4, calcium flux; shares compounds with RGS4 inh; carbachol calcium Fluo-4 fluorescence; carbachol added at its EC20; 0 = buffer wells, 100 = carbachol control; 1,700 compounds, 65% hits; calcium response, % at 10 µM;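 active = duplicate-averaged calcium response above the buffer-only control mean plus 5 SD of those controls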;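 note: integrated fluorescence ratio F max minus min over baseline F0; higher response in RGS4-induced cells means RGS4 inhibition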
# M3R Ca ctr = carbachol calcium response in non-induced M3R cells, confirmation, counter-screen for RGS4 inhibitor project, cell-based, HEK293 M3R; shares compounds with RGS4 inh; carbachol calcium Fluo-4; submaximal (EC20) carbachol stimulus; buffer wells 0%, carbachol control wells 100%; activity (percent), % at 10 µM; 1,900 compounds, 20% hits; call rule not given here;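 note: RGS4 induction absent so cells express M3R without RGS4; higher means more calcium signal and flags a non-specific hit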
# RGS4 inh ctr2 = signal in non-induced cells without carbachol, RGS4 inhibitor counter-screen; shares compounds with RGS4 inh; HEK293 M3R/RGS4 non-induced, Fluo-4 calcium, no carbachol; normalised: buffer wells 0%, carbachol wells 100%; calcium response (agonist-mode artifact), % at 10 µM; 1,900 compounds, 22% hits; AID 493001;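 active = duplicate-averaged calcium rise in uninduced cells above buffer wells' mean plus 5 SD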
# The depositor's hits bear a star; i = inactive; . = no result given.
SMILES,Lipid droplet,MrgX1 antagonist,MrgX1 ag,RGS4 inh,MrgX1 allo act,RGS4 pot,RGS4 inh valid,M3R Ca ctr,RGS4 inh ctr2
Cc1cc2cc(C(c3nnnn3Cc3ccco3)N3CCc4ccccc43)c(=O)[nH]c2cc1C (stereo not drawn),.,i,i,5.3*,i,i,13%*,i,i
CCN(CC)S(=O)(=O)c1ccc(N2CCN(S(=O)(=O)c3ccccc3)CC2)nc1,-10,.,.,i,.,i,.,.,.
COc1ccc(OC)c(S(=O)(=O)N2CCC(C(=O)N3CCOCC3)CC2)c1,5,i,i,i,i,i,i,i,i
O=C1N2CCCc3cccc(c32)C12Nc1ccccc1S2 (stereo not drawn),1,.,.,i,.,i,.,.,.
Cc1nn(-c2ccccc2)c(C)c1/C=N/NC(=O)CSc1nc2ccccc2c(=O)n1-c1ccc(Br)cc1,.,i,i,i,i,i,.,.,.
O=C(CSc1nnc(SCc2ccccc2)s1)N/N=C/c1c[nH]c2ccccc12,-10,.,.,i,.,i,i,i,i
O=C(O)CCCN1C(=O)/C(=C\c2ccc(-c3nc4ccccc4s3)o2)SC1=S,-14,-8*,i,21*,i,-7.9*,14%*,i,126%*
CCc1nnc(N/N=C/c2ccc(N3CCC(C)CC3)c([N+](=O)[O-])c2)n1N,8,i,i,i,i,i,.,.,.
COC(=O)c1ccc(S(=O)(=O)c2ccc(Cl)cc2)c(N)c1,-60,i,i,i,i,i,.,.,.
O=C(CCCCCNC(=O)N1CCn2c1nc1ccccc12)NCCc1ccccc1,19,i,i,i,i,i,.,.,.
O=C(/C=C/c1ccnc2ccccc12)c1cccs1,10,i,i,14*,i,i,18%*,41%*,i
CNc1c(NS(=O)(=O)c2ccc(Cl)s2)c(=O)oc2ccccc12,4,i,i,i,i,i,.,.,.
COC(=O)c1cc(=O)n(CCc2ccc(OC)cc2)c(=Nc2ccc(F)c(Cl)c2)s1,.,i,i,i,i,i,i,i,19%*
CC1=NN(c2ccccc2)C(=O)C1C(=O)c1ccccc1 (stereo not drawn),4,i,i,i,i,i,.,.,.
Cc1ncc(CO)c(/C=N/NC(=O)c2ccc(O)cc2)c1O,-3,i,i,i,i,i,.,i,8.0%*
COC(=O)CCCC1=CC2=C(c3ccccc3)C(=O)C(C)(OC(=O)C3CCCC3)C(=O)C2=CN1Cc1ccc(OC)cc1 (stereo not drawn),-15,i,i,i,i,i,.,.,.
COc1cc2c(cc1OC)C(SC)=NC(C)(C)C2,-42,i,i,i,i,i,.,46%*,i
Cc1ccc(O)c(C(=O)c2cc(C#N)c(=O)n(-c3c(C)n(C)n(-c4ccccc4)c3=O)c2)c1,.,i,i,i,i,i,.,.,.
Oc1ccc(C=Nc2cccc3ccccc23)c(O)c1,2,i,i,i,i,i,.,.,.
